ChEMBL document CHEMBL3259728, “Design, synthesis and biological evaluation of some novel substituted quinazolines as antitumor agents” (2014)

How the values were obtained:
Type in all cases: functional
SNB-19 = assay: Growth inhibition of human SNB19 cells assessed as cell growth at 10^-4 M after 48 hrs by SRB assay; details: SNB-19, 48 h, read-out: Activity
[1] = Growth inhibition of human SF295 cells assessed as cell growth at 10^-4 M after 48 hrs by SRB assay; details: SF-295, 48 h, read-out: Activity
SF-268 [2] = assay: Growth inhibition of human SF268 cells assessed as cell growth at 10^-4 M after 48 hrs by SRB assay; details: SF-268, 48 h, read-out: Activity
[3] = Growth inhibition of human HCT15 cells assessed as cell growth at 10^-4 M after 48 hrs by SRB assay; details: HCT-15, 48 h, read-out: Activity
NCI-H460 [4] = assay: Growth inhibition of human NCI-H460 cells assessed as cell growth at 10^-4 M after 48 hrs by SRB assay; details: NCI-H460, 48 h, read-out: Activity
CCRF-CEM [5] = assay: Growth inhibition of human CCRF-CEM cells assessed as cell growth at 10^-4 M after 48 hrs by SRB assay; details: read-out: Activity
Outline: (§1)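 Five-dose NCI panel protocol. Each dose (10^-4 to 10^-8 M, 10-fold steps) was given as 48 h continuous exposure, and protein was measured by SRB staining. Percentage growth at each level is [(Ti−Tz)/(C−Tz)]×100, where Tz is time-zero absorbance and C is untreated control.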

SK-MEL-5 = assay: Growth inhibition of human SK-MEL-5 cells assessed as cell growth at 10^-8 M after 48 hrs by SRB assay; details: SK-MEL-5, 48 h, read-out: Activity
COLO 205 [6] = assay: Growth inhibition of human COLO205 cells assessed as cell growth at 10^-8 M after 48 hrs by SRB assay; details: COLO 205, 48 h, read-out: Activity; outline: as §1
[7] = Growth inhibition of human HOP92 cells assessed as cell growth at 10^-8 M after 48 hrs by SRB assay; details: HOP-92, 48 h, read-out: Activity
CCRF-CEM [8] = assay: Growth inhibition of human CCRF-CEM cells assessed as cell growth at 10^-8 M after 48 hrs by SRB assay; details: read-out: Activity; outline: as §1
[9] = Growth inhibition of human UACC62 cells assessed as cell growth at 10^-5 M after 48 hrs by SRB assay; details: UACC-62, 48 h, read-out: Activity
HCT-116 [10] = assay: Growth inhibition of human HCT116 cells assessed as cell growth at 10^-5 M after 48 hrs by SRB assay; details: HCT-116, 48 h, read-out: Activity
COLO 205 [11] = assay: Growth inhibition of human COLO205 cells assessed as cell growth at 10^-5 M after 48 hrs by SRB assay; details: COLO 205, 48 h, read-out: Activity; outline: as §1
ACHN [12] = assay: Growth inhibition of human ACHN cells assessed as cell growth at 10^-6 M after 48 hrs by SRB assay; details: read-out: Activity; outline: as §1
SNB-75 = assay: Growth inhibition of human SNB75 cells assessed as cell growth at 10^-4 M after 48 hrs by SRB assay; details: SNB-75, 48 h, read-out: Activity
CCRF-CEM [13] = assay: Growth inhibition of human CCRF-CEM cells assessed as cell growth at 10^-5 M after 48 hrs by SRB assay; details: read-out: Activity; outline: as §1
NCI-H226 = assay: Growth inhibition of human NCI-H226 cells assessed as cell growth at 10^-6 M after 48 hrs by SRB assay; details: NCI-H226, 48 h, read-out: Activity
[14] = Growth inhibition of human OVCAR4 cells assessed as cell growth at 10^-7 M after 48 hrs by SRB assay; details: OVCAR-4, 48 h, read-out: Activity
HT-29 = assay: Growth inhibition of human HT-29 cells assessed as cell growth at 10^-7 M after 48 hrs by SRB assay; details: HT-29, 48 h, read-out: Activity
HCT-116 [15] = assay: Growth inhibition of human HCT116 cells assessed as cell growth at 10^-7 M after 48 hrs by SRB assay; details: HCT-116, 48 h, read-out: Activity
A498 = assay: Cytotoxicity against human A498 cells after 48 hrs by SRB assay; details: A498, 48 h
Outline: (§2)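 NCI 60-cell-line panel of human tumour lines from nine cancer types. Continuous 48 h exposure at five 10-fold dilutions from 10^-4 to 10^-8 M, with 5-FU as positive control. SRB protein stain read spectrophotometrically at time zero, untreated control and each concentration. GI50, TGI and LC50 were derived from the [(Ti−Tz)/(C−Tz)]×100 growth relations, and out-of-range values are given as > or < the tested limits.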

[16] = Cytotoxicity against human OVCAR8 cells after 48 hrs by SRB assay; details: OVCAR-8, 48 h; outline: as §2
SF-295 = assay: Cytotoxicity against human SF295 cells after 48 hrs by SRB assay; details: SF-295, 48 h; outline: as §2
SF-268 [17] = assay: Growth inhibition of human SF268 cells assessed as cell growth at 10^-6 M after 48 hrs by SRB assay; details: SF-268, 48 h, read-out: Activity
NCI-H460 [18] = assay: Growth inhibition of human NCI-H460 cells assessed as cell growth at 10^-6 M after 48 hrs by SRB assay; details: NCI-H460, 48 h, read-out: Activity
DU-145 = assay: Cytotoxicity against human DU145 cells after 48 hrs by SRB assay; details: DU-145, 48 h; outline: as §2
NCI-H322M = assay: Growth inhibition of human NCI-H322M cells assessed as cell growth at 10^-6 M after 48 hrs by SRB assay; details: read-out: Activity
U-251 = assay: Growth inhibition of human U251 cells assessed as cell growth at 10^-7 M after 48 hrs by SRB assay; details: U-251, 48 h, read-out: Activity
MDA-MB-468 [19] = assay: Growth inhibition of human MDA-MB-468 cells assessed as cell growth at 10^-8 M after 48 hrs by SRB assay; details: MDA-MB-468, 48 h, read-out: Activity
ACHN [20] = assay: Growth inhibition of human ACHN cells assessed as cell growth at 10^-8 M after 48 hrs by SRB assay; details: read-out: Activity; outline: as §1
MDA-MB-468 [21] = assay: Growth inhibition of human MDA-MB-468 cells assessed as cell growth at 10^-4 M after 48 hrs by SRB assay; details: MDA-MB-468, 48 h, read-out: Activity
[22] = Growth inhibition of human Hs578T cells assessed as cell growth at 10^-4 M after 48 hrs by SRB assay; details: Hs-578T, read-out: Activity
[23] = read-out: LC50 (the source's name)
[24] = read-out: pLC50 (the source's name) (converted)

For `Cc1ccc(-c2nc3ccc(Cl)cc3c(=O)n2/N=C/c2ccccc2)cc1`, which growth at 100 µM (SNB-19) is on record?
The growth at 100 µM was 10%.

What about the growth at 100 µM [1] of the same compound?
Its growth at 100 µM is 18%.

What about the growth at 100 µM (SF-268 [2]) of the same compound?
The growth at 100 µM was 36%.

And the growth at 100 µM [3]?
The growth at 100 µM was 69%.

And the growth at 100 µM (NCI-H460 [4])?
Its growth at 100 µM is 24%.

And the growth at 100 µM (CCRF-CEM [5])?
The growth at 100 µM was 57%.

And the growth at 0.01 µM (SK-MEL-5)?
Its growth at 0.01 µM is 94%.

And the growth at 0.01 µM (COLO 205 [6])?
Its growth at 0.01 µM is 103%.

What about the growth at 0.01 µM [7] of the same compound?
Its growth at 0.01 µM is 93%.

What about the growth at 0.01 µM (CCRF-CEM [8]) of the same compound?
The growth at 0.01 µM was 98%.

And the growth at 10 µM [9]?
The growth at 10 µM was 62%.

What about the growth at 10 µM (HCT-116 [10]) of the same compound?
Its growth at 10 µM is 37%.

What about the growth at 10 µM (COLO 205 [11]) of the same compound?
Its growth at 10 µM is 47%.

What about the growth at 1 µM (ACHN [12]) of the same compound?
The growth at 1 µM was 40%.

And the growth at 100 µM (SNB-75)?
The growth at 100 µM was -43%.

What about the growth at 10 µM (CCRF-CEM [13]) of the same compound?
The growth at 10 µM was 86%.

And the growth at 1 µM (NCI-H226)?
Its growth at 1 µM is 79%.

And the growth at 0.1 µM [14]?
Its growth at 0.1 µM is 96%.

And the growth at 0.1 µM (HT-29)?
Its growth at 0.1 µM is 93%.

And the growth at 0.1 µM (HCT-116 [15])?
The growth at 0.1 µM was 96%.

And the GI50 (A498; read-out: GI50)?
The GI50 was 5.91 µM.

And the CC50 (A498; [23])?
Its CC50 is > 100 µM.

What about the TGI (A498; read-out: TGI) of the same compound?
Its TGI is > 100 µM.

What about the GI50 (A498; read-out: pGI50 (converted)) of the same compound?
The GI50 was 5.89 µM.

What about the CC50 (A498; [24]) of the same compound?
The CC50 was > 100 µM.

What about the TGI (A498; read-out: pTGI) of the same compound?
Its TGI is > 100 µM.

And the GI50 ([16]; read-out: GI50)?
Its GI50 is 4.58 µM.

And the CC50 [16, 23]?
The CC50 was > 100 µM.

What about the TGI ([16]; read-out: TGI) of the same compound?
Its TGI is > 100 µM.

And the GI50 ([16]; read-out: pGI50 (converted))?
Its GI50 is 4.57 µM.

What about the CC50 [16, 24] of the same compound?
Its CC50 is > 100 µM.

And the TGI ([16]; read-out: pTGI)?
Its TGI is > 100 µM.

What about the GI50 (SF-295; read-out: GI50) of the same compound?
The GI50 was 4.73 µM.

And the CC50 (SF-295; [23])?
Its CC50 is > 100 µM.

And the TGI (SF-295; read-out: TGI)?
The TGI was > 100 µM.

What about the GI50 (SF-295; read-out: pGI50 (converted)) of the same compound?
Its GI50 is 4.79 µM.

What about the CC50 (SF-295; [24]) of the same compound?
The CC50 was > 100 µM.

And the TGI (SF-295; read-out: pTGI)?
Its TGI is > 100 µM.

And the growth at 1 µM (SF-268 [17])?
The growth at 1 µM was 90%.

And the growth at 1 µM (NCI-H460 [18])?
Its growth at 1 µM is 85%.

And the GI50 (DU-145; read-out: GI50)?
The GI50 was 58.4 µM.

What about the CC50 (DU-145; [23]) of the same compound?
Its CC50 is > 100 µM.

And the TGI (DU-145; read-out: TGI)?
The TGI was > 100 µM.

What about the GI50 (DU-145; read-out: pGI50 (converted)) of the same compound?
Its GI50 is 58.9 µM.

And the CC50 (DU-145; [24])?
Its CC50 is > 100 µM.

What about the TGI (DU-145; read-out: pTGI) of the same compound?
The TGI was > 100 µM.

And the growth at 1 µM (NCI-H322M)?
Its growth at 1 µM is 82%.

What about the growth at 0.1 µM (U-251) of the same compound?
The growth at 0.1 µM was 99%.

What about the growth at 0.01 µM (MDA-MB-468 [19]) of the same compound?
The growth at 0.01 µM was 91%.

What about the growth at 0.01 µM (ACHN [20]) of the same compound?
The growth at 0.01 µM was 93%.

What about the growth at 100 µM (MDA-MB-468 [21]) of the same compound?
The growth at 100 µM was 45%.

What about the growth at 100 µM [22] of the same compound?
Its growth at 100 µM is -9%.
